As usually defined, the IC50 is the midpoint of a concentration-inhibition curve. One may read the inhibition as the share of the control response that was lost under treatment.

This note sets out measurements from ChEMBL document CHEMBL2069238, “Discovery of potent and selective rhodanine type IKKβ inhibitors by hit-to-lead strategy” (Bioorg Med Chem Lett, 2012).

The target of test [1] is Mitogen-activated protein kinase 11 (Homo sapiens, UniProt Q15759). The test can be described thus: Inhibition of MAPK p38beta.
Mitogen-activated protein kinase 11, sequence (Q15759 whole entry): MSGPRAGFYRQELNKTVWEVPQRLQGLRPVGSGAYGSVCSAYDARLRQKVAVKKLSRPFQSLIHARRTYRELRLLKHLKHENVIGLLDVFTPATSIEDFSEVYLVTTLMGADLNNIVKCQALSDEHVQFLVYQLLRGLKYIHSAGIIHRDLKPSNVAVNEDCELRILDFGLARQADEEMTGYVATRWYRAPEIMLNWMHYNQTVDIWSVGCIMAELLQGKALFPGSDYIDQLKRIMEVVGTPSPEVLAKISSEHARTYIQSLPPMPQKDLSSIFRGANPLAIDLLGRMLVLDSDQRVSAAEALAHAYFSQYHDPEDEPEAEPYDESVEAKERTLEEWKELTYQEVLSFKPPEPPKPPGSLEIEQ
Test [2] has as its target T1, Inhibitor of nuclear factor kappa-B kinase subunit beta (Mus musculus, UniProt O88351).
T1 sequence (O88351 whole entry): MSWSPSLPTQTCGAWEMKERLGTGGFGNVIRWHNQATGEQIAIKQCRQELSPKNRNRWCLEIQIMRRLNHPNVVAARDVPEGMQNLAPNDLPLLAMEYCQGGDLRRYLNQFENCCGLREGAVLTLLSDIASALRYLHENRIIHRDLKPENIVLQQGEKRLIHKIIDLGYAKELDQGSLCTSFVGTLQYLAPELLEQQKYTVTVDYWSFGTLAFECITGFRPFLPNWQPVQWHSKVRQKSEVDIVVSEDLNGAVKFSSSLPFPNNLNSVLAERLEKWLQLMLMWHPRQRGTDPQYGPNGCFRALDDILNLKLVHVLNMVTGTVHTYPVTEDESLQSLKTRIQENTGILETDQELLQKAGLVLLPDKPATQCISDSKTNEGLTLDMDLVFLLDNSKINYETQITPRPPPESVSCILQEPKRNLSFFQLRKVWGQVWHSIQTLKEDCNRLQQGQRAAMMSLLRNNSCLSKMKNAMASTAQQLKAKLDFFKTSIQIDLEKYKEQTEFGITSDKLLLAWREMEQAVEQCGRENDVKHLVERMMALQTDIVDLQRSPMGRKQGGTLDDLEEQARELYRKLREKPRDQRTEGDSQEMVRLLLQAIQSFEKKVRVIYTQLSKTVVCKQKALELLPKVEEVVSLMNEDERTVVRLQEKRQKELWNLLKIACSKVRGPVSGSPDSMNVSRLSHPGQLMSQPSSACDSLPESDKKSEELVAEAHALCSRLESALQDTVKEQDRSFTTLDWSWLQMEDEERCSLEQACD
In words: Inhibition of IKKbeta in mouse CIA model splenocytes assessed as inhibition of TNFalpha production after 72 hrs by ELISA. The class given is cell-based. A digest of the protocol: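 Spleens from collagen type II-immunized mice were taken 8 weeks after primary immunization. Red cells were lysed with 0.83% ammonium chloride, and cells were strained and resuspended in RPMI 1640 at 1 × 10^6 cells/well, then exposed to inhibitor for 72 h. Supernatant TNFα was measured by sandwich ELISA with an alkaline phosphatase chromogenic read at 405 nm, quantified against a recombinant murine TNFα standard curve.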
For orientation: ELISA stands for enzyme-linked immunosorbent assay.

For test [3], the target named is T2, Inhibitor of nuclear factor kappa-B kinase subunit beta (Homo sapiens) (UniProt O14920).
T2 sequence (whole entry): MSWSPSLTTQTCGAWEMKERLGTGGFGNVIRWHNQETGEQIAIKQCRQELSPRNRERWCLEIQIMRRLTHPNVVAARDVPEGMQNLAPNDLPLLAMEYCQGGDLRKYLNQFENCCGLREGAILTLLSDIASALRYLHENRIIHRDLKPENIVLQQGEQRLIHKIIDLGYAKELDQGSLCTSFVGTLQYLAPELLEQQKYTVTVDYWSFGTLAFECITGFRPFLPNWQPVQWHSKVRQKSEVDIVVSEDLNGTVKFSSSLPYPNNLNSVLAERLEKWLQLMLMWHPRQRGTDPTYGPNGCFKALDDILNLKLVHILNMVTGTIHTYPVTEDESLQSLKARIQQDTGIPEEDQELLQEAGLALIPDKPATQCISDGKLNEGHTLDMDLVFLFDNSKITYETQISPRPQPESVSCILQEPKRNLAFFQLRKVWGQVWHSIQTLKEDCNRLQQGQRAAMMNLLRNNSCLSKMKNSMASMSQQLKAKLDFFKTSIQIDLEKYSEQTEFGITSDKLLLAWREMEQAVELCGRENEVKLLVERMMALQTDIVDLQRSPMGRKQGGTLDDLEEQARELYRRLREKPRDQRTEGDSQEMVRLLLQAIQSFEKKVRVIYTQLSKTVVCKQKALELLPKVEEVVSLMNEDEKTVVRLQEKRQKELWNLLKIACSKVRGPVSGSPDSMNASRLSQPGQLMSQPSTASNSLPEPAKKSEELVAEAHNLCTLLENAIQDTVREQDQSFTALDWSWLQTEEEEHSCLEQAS
The test can be described thus: Inhibition of IKKbeta using 5FAM-GRHDSGLDSMK-NH2 as substrate at 10 uM incubated for 10 mins prior to substrate addition by IMAP-TR-FRET assay. (In general: TR-FRET usually uses a lanthanide donor and a delayed reading to cut background.)

The target in test [4] is Mitogen-activated protein kinase 8 (Homo sapiens, UniProt P45983). The test can be described thus: Inhibition of JNK1.
Mitogen-activated protein kinase 8, sequence (P45983 whole entry): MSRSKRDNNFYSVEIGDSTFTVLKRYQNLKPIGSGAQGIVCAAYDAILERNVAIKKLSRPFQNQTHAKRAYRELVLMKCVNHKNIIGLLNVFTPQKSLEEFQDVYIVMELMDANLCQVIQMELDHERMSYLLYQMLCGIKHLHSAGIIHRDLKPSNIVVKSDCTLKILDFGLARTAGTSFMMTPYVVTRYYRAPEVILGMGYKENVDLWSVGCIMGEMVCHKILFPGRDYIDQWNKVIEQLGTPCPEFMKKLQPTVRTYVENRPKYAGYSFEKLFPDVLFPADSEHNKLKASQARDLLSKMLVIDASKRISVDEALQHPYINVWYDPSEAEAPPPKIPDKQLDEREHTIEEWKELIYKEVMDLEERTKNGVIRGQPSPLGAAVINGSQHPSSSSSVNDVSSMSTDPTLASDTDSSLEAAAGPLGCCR
Test [5] concerns the target Mitogen-activated protein kinase 10 (Homo sapiens, UniProt P53779). The test can be described thus: Inhibition of JNK3.
In test [6] the target is T3, Inhibitor of nuclear factor kappa-B kinase subunit alpha (Homo sapiens, UniProt O15111).
T3 sequence (O15111 whole entry): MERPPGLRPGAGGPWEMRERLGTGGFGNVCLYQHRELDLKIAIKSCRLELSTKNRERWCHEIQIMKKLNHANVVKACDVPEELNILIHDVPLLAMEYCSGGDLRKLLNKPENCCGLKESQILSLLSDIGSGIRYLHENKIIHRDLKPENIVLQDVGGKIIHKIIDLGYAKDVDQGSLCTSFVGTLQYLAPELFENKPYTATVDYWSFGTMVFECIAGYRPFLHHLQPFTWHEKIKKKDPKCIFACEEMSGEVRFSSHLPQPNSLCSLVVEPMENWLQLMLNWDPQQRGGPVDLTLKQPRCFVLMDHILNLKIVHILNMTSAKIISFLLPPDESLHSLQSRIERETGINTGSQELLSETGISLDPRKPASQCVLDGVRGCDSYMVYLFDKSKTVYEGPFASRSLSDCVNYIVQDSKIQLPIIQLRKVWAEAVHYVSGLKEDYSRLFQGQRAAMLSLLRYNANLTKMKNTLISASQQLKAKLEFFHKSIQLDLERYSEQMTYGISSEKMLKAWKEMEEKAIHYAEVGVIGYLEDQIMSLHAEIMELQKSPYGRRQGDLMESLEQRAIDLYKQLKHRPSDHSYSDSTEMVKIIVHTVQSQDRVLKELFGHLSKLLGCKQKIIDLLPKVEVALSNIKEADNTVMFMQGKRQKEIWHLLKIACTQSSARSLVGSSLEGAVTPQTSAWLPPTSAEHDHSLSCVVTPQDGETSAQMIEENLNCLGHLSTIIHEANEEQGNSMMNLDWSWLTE
The test can be described thus: Inhibition of IKKalpha.

In test [7] the target is Mitogen-activated protein kinase 9 (Homo sapiens, UniProt P45984). In words: Inhibition of JNK2.
Mitogen-activated protein kinase 9, sequence (P45984 whole entry): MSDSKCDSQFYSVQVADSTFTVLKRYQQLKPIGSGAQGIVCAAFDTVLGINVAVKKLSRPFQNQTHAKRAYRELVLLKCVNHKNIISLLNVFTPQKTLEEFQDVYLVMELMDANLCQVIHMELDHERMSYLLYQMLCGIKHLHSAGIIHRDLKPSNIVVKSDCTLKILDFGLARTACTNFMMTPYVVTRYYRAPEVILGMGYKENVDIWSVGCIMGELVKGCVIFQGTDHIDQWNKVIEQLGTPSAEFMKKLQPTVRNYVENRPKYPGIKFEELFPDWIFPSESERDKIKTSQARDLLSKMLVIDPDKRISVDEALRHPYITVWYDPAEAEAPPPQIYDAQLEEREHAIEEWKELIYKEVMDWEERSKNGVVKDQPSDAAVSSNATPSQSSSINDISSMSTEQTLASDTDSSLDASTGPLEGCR
The target of test [8] is T4, Inhibitor of nuclear factor kappa-B kinase subunit beta (Homo sapiens, UniProt O14920).
T4 sequence (O14920 whole entry): T2 sequence (whole entry)
In words: Inhibition of IKKbeta using 5FAM-GRHDSGLDSMK-NH2 as substrate incubated for 10 mins prior to substrate addition by IMAP-TR-FRET assay.

Test [9] concerns the target Mitogen-activated protein kinase 14 (Homo sapiens, UniProt Q16539). The test can be described thus: Inhibition of MAPK p38alpha.
Test [10] concerns the target T2, Inhibitor of nuclear factor kappa-B kinase subunit beta (Homo sapiens). In words: Inhibition of IKKbeta in human HeLa cells assessed as inhibition of TPA-induced NFkappaB activation at 10 uM incubated for 1 hr prior to TPA-challenge measured after 8 hrs by luciferase reporter gene assay. The class given is cell-based. An outline of the steps: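 HeLa cells transfected with an NF-κB luciferase reporter plasmid, pre-treated with inhibitor for 1 h, then stimulated with TPA (50 ng/mL) for 8 h. Luciferase activity normalized to protein content of each extract, expressed as relative luciferase units per mg versus non-treated cells; n = 3.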
For orientation: A reporter such as luciferase makes a cellular process visible.

SMILES strings stand for the structures.

Mitogen-activated protein kinase 14, sequence (Q16539 whole entry): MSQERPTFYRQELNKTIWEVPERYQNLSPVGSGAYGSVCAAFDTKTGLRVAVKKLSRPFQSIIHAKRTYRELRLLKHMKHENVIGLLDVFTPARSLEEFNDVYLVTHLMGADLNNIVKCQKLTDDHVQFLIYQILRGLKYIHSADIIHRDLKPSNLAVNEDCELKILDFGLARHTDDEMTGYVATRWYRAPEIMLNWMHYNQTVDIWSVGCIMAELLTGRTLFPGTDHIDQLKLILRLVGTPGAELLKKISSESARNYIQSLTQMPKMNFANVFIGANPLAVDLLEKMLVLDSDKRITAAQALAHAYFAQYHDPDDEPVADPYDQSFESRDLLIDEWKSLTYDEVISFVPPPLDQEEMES
Mitogen-activated protein kinase 10, sequence (P53779 whole entry): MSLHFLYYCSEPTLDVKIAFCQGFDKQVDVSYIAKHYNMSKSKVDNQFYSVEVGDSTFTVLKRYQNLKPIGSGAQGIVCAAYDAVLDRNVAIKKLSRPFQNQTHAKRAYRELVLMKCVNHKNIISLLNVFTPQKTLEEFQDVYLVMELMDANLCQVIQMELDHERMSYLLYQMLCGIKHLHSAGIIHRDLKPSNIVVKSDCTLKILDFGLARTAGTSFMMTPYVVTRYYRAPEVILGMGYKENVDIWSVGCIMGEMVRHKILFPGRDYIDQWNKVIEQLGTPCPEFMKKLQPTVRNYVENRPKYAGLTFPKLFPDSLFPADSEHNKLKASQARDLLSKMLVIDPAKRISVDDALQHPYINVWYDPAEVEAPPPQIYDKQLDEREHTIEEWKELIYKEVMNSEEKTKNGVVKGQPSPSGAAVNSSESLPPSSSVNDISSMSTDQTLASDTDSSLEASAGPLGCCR

For `CN1CCN(CCCOc2ccc(N3C(=O)/C(=C/c4ccc(Oc5ccc(C(N)=O)cc5)cc4)SC3=S)cc2)CC1`, the half-inhibitory concentration (IC50) in test [1] was more than 30 µM; in test [2] it was 2 µM; in test [4], more than 30 µM; in test [5] it was more than 30 µM; in test [6], more than 30 µM; in test [7], more than 30 µM. The results for the IC50 in test [8] and in [9] were 0.35 µM and more than 30 µM, respectively. Moreover, the inhibition in test [3] turned out to be 90.1%; in test [10] it was 65.4%.
For the compound `NC(=O)c1ccc(Oc2ccc(/C=C3\SC(=S)N(c4ccc(OCCCN5CCCC5)cc4)C3=O)cc2)cc1`, the IC50 in test [1] is more than 30 µM; in test [2], 5 µM; in [4] it was more than 30 µM; in test [5], more than 30 µM; in [6], more than 30 µM; in test [7] it was more than 30 µM. In addition, the IC50 in test [8] is 1.5 µM; in [9] it was more than 30 µM. For the same compound, the inhibition in test [3] came out at 85.3%; in test [10], 58.5%.
On to `CN1CCN(CCCOc2ccc(N3C(=O)/C(=C/c4ccc(Oc5cccc(C(N)=O)c5)cc4)SC3=S)cc2)CC1`, for which the concentration for half-maximal inhibition (IC50) in [1] was more than 30 µM; in test [2], 5 µM; in test [4], more than 30 µM; in test [5], more than 30 µM; in test [6] it was more than 30 µM; in test [7] it was more than 30 µM. Further, the IC50 in test [8] was 1.5 µM; in test [9], more than 30 µM. For the same compound, the inhibition was found to be 86.8% in [3] and 64.7% in test [10].
